Measurements taken from ChEMBL document CHEMBL1152812, “Novel trans-2-aryl-cyclopropylamine analogues as potent and selective dipeptidyl peptidase IV inhibitors” (Bioorg Med Chem, 2009).
The source made the active and inactive calls. The calls are words filed in the database; no cut-off is given here.

How the values were obtained:
Dipeptidyl peptidase 8 [1] = biological target: T1, Dipeptidyl peptidase 8 (Homo sapiens, UniProt Q6V1X1); test: Inhibition of human DPP8
Target sequence in this assay (Q6V1X1 whole entry): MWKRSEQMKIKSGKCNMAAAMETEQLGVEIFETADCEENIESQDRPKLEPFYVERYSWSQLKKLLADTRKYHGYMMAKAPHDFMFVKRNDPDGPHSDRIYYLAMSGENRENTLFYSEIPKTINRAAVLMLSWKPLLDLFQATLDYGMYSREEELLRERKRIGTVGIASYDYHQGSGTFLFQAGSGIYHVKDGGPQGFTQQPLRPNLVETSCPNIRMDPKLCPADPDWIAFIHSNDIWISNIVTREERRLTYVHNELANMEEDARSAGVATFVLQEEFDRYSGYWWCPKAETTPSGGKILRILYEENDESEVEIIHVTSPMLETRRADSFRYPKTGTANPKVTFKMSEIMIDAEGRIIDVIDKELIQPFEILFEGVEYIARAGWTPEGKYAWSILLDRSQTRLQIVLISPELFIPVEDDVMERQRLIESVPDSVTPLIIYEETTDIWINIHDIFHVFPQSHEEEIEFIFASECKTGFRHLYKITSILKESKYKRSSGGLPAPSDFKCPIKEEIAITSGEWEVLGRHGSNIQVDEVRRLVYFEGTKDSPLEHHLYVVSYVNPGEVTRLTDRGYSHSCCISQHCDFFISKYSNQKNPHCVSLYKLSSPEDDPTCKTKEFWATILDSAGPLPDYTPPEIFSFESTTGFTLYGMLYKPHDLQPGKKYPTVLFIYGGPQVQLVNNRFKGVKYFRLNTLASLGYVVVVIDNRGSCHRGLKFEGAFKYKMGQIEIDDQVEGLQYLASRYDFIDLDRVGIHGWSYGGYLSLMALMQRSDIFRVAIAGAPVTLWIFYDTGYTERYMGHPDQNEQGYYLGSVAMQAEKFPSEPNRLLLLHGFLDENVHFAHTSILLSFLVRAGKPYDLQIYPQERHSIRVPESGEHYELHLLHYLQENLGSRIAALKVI

Dipeptidyl peptidase 2 = Dipeptidyl peptidase 2 (Homo sapiens, UniProt Q9UHL4); test: Inhibition of human DPP2
Prolyl endopeptidase FAP = biological target: T2, Prolyl endopeptidase FAP (Homo sapiens, UniProt Q12884); test: Inhibition of human FAP
T2 sequence (Q12884 whole entry): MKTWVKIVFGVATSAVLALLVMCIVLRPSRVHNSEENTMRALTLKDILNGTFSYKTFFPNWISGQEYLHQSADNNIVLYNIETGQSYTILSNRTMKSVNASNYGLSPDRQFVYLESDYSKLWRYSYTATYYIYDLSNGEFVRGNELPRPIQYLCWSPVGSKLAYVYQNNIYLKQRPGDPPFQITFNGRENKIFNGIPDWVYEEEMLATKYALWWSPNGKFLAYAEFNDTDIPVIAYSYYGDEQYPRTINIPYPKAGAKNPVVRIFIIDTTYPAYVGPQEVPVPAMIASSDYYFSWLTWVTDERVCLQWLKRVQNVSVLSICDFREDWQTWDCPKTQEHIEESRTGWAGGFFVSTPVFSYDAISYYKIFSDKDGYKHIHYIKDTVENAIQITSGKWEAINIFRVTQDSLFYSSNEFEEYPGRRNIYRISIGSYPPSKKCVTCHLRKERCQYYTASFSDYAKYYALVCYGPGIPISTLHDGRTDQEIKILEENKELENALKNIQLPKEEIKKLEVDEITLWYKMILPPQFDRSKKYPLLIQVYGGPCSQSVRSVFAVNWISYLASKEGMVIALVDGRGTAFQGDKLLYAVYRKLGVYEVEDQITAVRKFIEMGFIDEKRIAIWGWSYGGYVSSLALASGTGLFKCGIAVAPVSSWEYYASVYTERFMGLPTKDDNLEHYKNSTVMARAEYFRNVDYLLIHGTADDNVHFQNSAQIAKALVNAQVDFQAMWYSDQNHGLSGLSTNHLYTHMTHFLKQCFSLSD

[2] = Plasma clearance in rat at 5 mg/kg, iv or 10 mg/kg, po; format: ADME, organism-based
Summary of the method: (§1)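 Rat pharmacokinetics after dosing at 5 mg/kg iv and 10 mg/kg po. Parameters derived: plasma clearance, oral Cmax, oral half-life, dose-normalised oral AUC and oral bioavailability (F).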

[3] = Cmax in rat at 10 mg/kg, po; format: ADME, organism-based; parameters: dose 10 mg/kg, route oral; conditions: in vivo; summary of the method: as §1
[4] = Half life in rat at 10 mg/kg, po; format: ADME, organism-based; parameters: dose 10 mg/kg, route oral; conditions: in vivo; summary of the method: as §1
[5] = (§2) Oral bioavailability in rat at 10 mg/kg, po; format: ADME, organism-based; conditions: in vivo; summary of the method: as §1
Dipeptidyl peptidase 8 [6] = biological target: T1, Dipeptidyl peptidase 8; test: Inhibition of human DPP8 at 20 uM
Target sequence in this assay (Q6V1X1 whole entry, looked up): as the sequence (Q6V1X1 whole entry) above

Rattus norvegicus [7] = test: as §2; format: ADME, organism-based; conditions: in vivo; summary of the method: as §1
[8] = Plasma clearance in rat at 5 mg/kg, iv or 25 mg/kg, po; format: ADME, organism-based
Summary of the method: (§3)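 Rat pharmacokinetics after dosing at 5 mg/kg iv and 25 mg/kg po. Parameters derived: plasma clearance, oral Cmax, oral half-life, dose-normalised oral AUC and oral bioavailability (F).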

[9] = Cmax in rat at 25 mg/kg, po; format: ADME, organism-based; parameters: dose 25 mg/kg, route oral; conditions: in vivo; summary of the method: as §3
[10] = Half life in rat at 25 mg/kg, po; format: ADME, organism-based; parameters: dose 25 mg/kg, route oral; conditions: in vivo; summary of the method: as §3
[11] = Oral bioavailability in rat at 25 mg/kg, po; format: ADME, organism-based; conditions: in vivo; summary of the method: as §3
Rattus norvegicus [12] = test: Inhibition of DPP4 in Wistar rat plasma at 10 mg/kg, po within 30 mins; format: functional; conditions: 0.5 h
Summary of the method: (§4)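 Adult male Wistar rats (n = 4–6/group) given a single oral gavage of 10 mg/kg in 0.5% methyl cellulose. Tail-vein blood (25–50 µl) taken at timed points and plasma kept frozen. Plasma (10 µl) mixed with 150 µM Gly-Pro-AMC in 25 mM Tris-HCl pH 7.4, 140 mM NaCl, 10 mM KCl, 0.1% BSA. Fluorescence read at ex 390/em 460 nm. Activity in U/mL; mean ± SEM.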

Rattus norvegicus [13] = test: Inhibition of DPP4 in Wistar rat plasma at 10 mg/kg, po after 8 hrs; format: functional; summary of the method: as §4
Rattus norvegicus [14] = test: Inhibition of DPP4 in Wistar rat plasma at 10 mg/kg, po after 24 hrs; format: functional, organism-based; parameters: dose 10 mg/kg; summary of the method: as §4
Mus musculus = test: Reduction in glucose excursion in C57BL/6J lean mouse at 3 mg/kg, po pretreated 30 mins before glucose challenge measured after 120 mins by oral glucose tolerance test relative to control; format: functional, organism-based; parameters: dose 3 mg/kg
Summary of the method: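 Fasted overnight: adult male C57BL/6 mice (20–25 g, 6–8 weeks old, n = 6/group), grouped by tail-vein glucometer reading. Oral gavage of test agent in distilled water at −30 min (1, 3 or 10 mg/kg), then 3 g/kg oral glucose (400 mg/mL) at 0 min.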

hERG (KCNH2) = hERG (KCNH2) (Homo sapiens, UniProt Q12809); test: Inhibition of human ERG at 10 uM
Summary of the method: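 hERG binding; percent inhibition at a test concentration of 10 µM.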

Sequence of hERG (KCNH2) (Q12809 whole entry): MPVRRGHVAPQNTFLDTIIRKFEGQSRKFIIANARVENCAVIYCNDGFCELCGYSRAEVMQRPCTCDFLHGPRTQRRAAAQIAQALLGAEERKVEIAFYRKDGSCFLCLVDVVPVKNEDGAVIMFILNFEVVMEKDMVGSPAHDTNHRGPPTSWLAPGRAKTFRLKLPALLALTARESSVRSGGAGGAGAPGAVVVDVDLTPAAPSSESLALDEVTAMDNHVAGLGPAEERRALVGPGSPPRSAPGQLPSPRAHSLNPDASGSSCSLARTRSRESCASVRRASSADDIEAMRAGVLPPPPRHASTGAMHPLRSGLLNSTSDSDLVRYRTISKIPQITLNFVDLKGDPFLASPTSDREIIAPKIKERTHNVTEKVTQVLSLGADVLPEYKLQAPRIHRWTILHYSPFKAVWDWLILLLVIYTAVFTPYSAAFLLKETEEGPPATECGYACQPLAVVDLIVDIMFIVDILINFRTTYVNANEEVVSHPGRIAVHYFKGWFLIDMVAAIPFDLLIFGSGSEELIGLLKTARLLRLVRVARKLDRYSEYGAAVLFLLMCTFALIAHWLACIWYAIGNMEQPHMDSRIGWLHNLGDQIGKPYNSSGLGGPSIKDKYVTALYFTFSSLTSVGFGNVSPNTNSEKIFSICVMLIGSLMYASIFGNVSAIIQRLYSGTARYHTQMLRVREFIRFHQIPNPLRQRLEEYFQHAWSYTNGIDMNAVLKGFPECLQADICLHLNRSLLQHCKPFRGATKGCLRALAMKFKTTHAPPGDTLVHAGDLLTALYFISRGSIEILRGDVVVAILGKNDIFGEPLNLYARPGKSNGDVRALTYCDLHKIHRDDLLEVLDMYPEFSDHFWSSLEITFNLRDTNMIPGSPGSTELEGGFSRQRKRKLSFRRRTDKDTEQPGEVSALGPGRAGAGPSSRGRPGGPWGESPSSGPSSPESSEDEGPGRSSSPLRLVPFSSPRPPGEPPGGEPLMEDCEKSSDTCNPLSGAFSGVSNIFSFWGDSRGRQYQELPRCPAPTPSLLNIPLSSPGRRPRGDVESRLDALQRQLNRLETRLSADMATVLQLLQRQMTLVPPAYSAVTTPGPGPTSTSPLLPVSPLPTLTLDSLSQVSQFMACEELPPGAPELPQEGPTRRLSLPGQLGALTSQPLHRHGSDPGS

| Compound | IC50 (Dipeptidyl peptidase 8 [1]) [µM] | IC50 (Dipeptidyl peptidase 2) [µM] | IC50 (Prolyl endopeptidase FAP) [µM] | other results |
| --- | --- | --- | --- | --- |
| CC(C)(CC(=O)N[C@H]1C[C@@H]1c1cccc(C(F)(F)F)c1)NCC(=O)N1CCC[C@H]1C#N | > 20 | > 20 | > 20 |  |
| CC(C)(CC(=O)N[C@H]1C[C@@H]1c1cccc(Cl)c1)NCC(=O)N1CCC[C@H]1C#N (stereo in doubt; 22) | > 20 | > 20 | > 20 |  |
| CC(C)(CC(=O)N[C@H]1C[C@@H]1c1cccc(F)c1)NCC(=O)N1C[C@@H](F)C[C@H]1C#N |  | > 20 | > 20 | clearance [2]: 55 mL/min/kg; Cmax [3]: 175 ng/mL; half-life [4]: 1.2 h; bioavailability [5]: 29% |
| CC(C)(CC(=O)N[C@H]1C[C@@H]1c1ccc(Cl)cc1)NCC(=O)N1CCC[C@H]1C#N | > 20 | > 20 | > 20 |  |
| CC(C)(CC(=O)N[C@H]1C[C@@H]1c1ccc(F)cc1)NCC(=O)N1CCC[C@H]1C#N | > 20 | > 20 | > 20 |  |
| CC(C)(CC(=O)N[C@H]1C[C@@H]1c1cccc(F)c1)NCC(=O)N1CCC[C@H]1C#N | > 20 | > 20 | > 20 |  |
| CC(C)(CC(=O)N[C@H]1C[C@@H]1c1ccccc1)NCC(=O)N1C[C@@H](F)C[C@H]1C#N | > 20 | > 20 | > 20 |  |
| CC(C)(CC(=O)N[C@H]1C[C@@H]1c1cc(F)cc(F)c1)NCC(=O)N1CCC[C@H]1C#N | > 20 | > 20 | > 20 |  |
| CC(C)(CC(=O)N[C@@H]1C[C@H]1c1cccc(Cl)c1)NCC(=O)N1CCC[C@H]1C#N | > 20 | 17 | > 20 |  |
| CC(C)(CC(=O)N[C@H]1C[C@@H]1c1cccc(Cl)c1)NCC(=O)N1CCC[C@H]1C#N (stereo in doubt; 18k) | > 20 | > 20 | > 20 |  |
| COc1ccc([C@H]2C[C@@H]2NC(=O)CC(C)(C)NCC(=O)N2CCC[C@H]2C#N)cc1OC | > 20 | > 20 | > 20 |  |
| CC(C)(CC(=O)N[C@H]1C[C@@H]1c1cccnc1)NCC(=O)N1C[C@@H](F)C[C@H]1C#N | > 20 | > 20 | > 20 | inhibition (Dipeptidyl peptidase 8 [6]): 17% |
| CC(C)(CC(=O)N[C@@H]1C[C@H]1c1cccc(Cl)c1)NCC(=O)N1C[C@@H](F)C[C@H]1C#N |  | 5.2 | > 20 |  |
| CC(C)(CC(=O)N[C@H]1C[C@@H]1c1ccc(F)cc1F)NCC(=O)N1CCC[C@H]1C#N | > 20 | > 20 | > 20 |  |
| CC(C)(CC(=O)N[C@H]1C[C@@H]1c1cccc(OC(F)(F)F)c1)NCC(=O)N1CCC[C@H]1C#N | > 20 | > 20 | > 20 |  |
| CC(C)(CC(=O)N[C@H]1C[C@@H]1c1ccccc1)NCC(=O)N1CCC[C@H]1C#N | > 20 | 16 | > 20 |  |
| COc1cccc([C@H]2C[C@@H]2NC(=O)CC(C)(C)NCC(=O)N2C[C@@H](F)C[C@H]2C#N)c1 | > 20 | > 20 | > 20 | clearance [2]: 124 mL/min/kg; Cmax [3]: 898 ng/mL; half-life [4]: 6.8 h; F (Rattus norvegicus [7]): 194% |
| CC(C)(CC(=O)N[C@H]1C[C@@H]1c1ccc(C(F)(F)F)cc1)NCC(=O)N1CCC[C@H]1C#N | > 20 | > 20 | > 20 |  |
| CC(C)(CC(=O)N[C@H]1C[C@@H]1c1ccc(Cl)c(Cl)c1)NCC(=O)N1CCC[C@H]1C#N | > 20 | > 20 | > 20 |  |
| COc1ccc([C@H]2C[C@@H]2NC(=O)CC(C)(C)NCC(=O)N2C[C@@H](F)C[C@H]2C#N)cc1 | > 20 | > 20 | > 20 | clearance [8]: 20 mL/min/kg; Cmax [9]: 347 ng/mL; half-life [10]: 5.3 h; bioavailability [11]: 28% |
| CC(C)(CC(=O)N[C@H]1C[C@@H]1c1ccc(F)c(F)c1)NCC(=O)N1CCC[C@H]1C#N | > 20 | > 20 | > 20 |  |
| Cc1ncsc1[C@H]1C[C@@H]1NC(=O)CC(C)(C)NCC(=O)N1C[C@@H](F)C[C@H]1C#N | > 20 | > 20 | > 20 | inhibition (Dipeptidyl peptidase 8 [6]): 23%; inhibition in vivo at 10 mg/kg (Rattus norvegicus [12]): 60%; inhibition in vivo at 10 mg/kg (Rattus norvegicus [13]): 30% |
| CC(C)(CC(=O)N[C@H]1C[C@@H]1c1cccc(OC(F)(F)F)c1)NCC(=O)N1C[C@@H](F)C[C@H]1C#N | > 20 | > 20 | > 20 |  |
| N[C@@H](CC(=O)N1CCn2c(nnc2C(F)(F)F)C1)Cc1cc(F)c(F)cc1F |  |  |  | Activity (Rattus norvegicus [14]): inactive; Activity (Mus musculus): Active |
| CCOc1cccc([C@H]2C[C@@H]2NC(=O)CC(C)(C)NCC(=O)N2C[C@@H](F)C[C@H]2C#N)c1 | > 20 | > 20 |  |  |
| CC(C)(CC(=O)N[C@H]1C[C@@H]1c1cccc(Cl)c1)NCC(=O)N1CC(F)(F)C[C@H]1C#N |  | 0.59 |  | clearance [8]: 189 mL/min/kg; Cmax [9]: 454 ng/mL; half-life [10]: 3.2 h; bioavailability [11]: 53%; inhibition at 10 µM (hERG (KCNH2)): 15% |
